KCNQ1 act: potentiates or activates the human KCNQ1 potassium channel. AID 2648. actives 0.35% (n = 310,000). P51787. B-score at 10 µM. CHO-K1 KCNQ1, thallium flux FluxOR fluorescence; active compounds read high;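 active = fluorescence ratio B-score, a plate-corrected score, at least three library SD, with initial intensity B-score within 5 SD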
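System: CHO-K1 cells stably expressing KCNQ1 / Medium: assay buffer for compound exposure, DMSO matched across wells / Reagent: thallium- and potassium-containing depolarizing buffer / Compound: one concentration, matched DMSO / Incubation: 20 min compound pretreatment at room temperature / Measured by: kinetic FluxOR fluorescence, 10 s baseline plus 110 s post-stimulus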
hERG protect: compounds protecting human hERG from proarrhythmic drug block | Q12809 | CHO-hERG, FluxOR thallium flux, dofetilide IC70 present | activation (rescue from dofetilide block), less the hit threshold, % at 10 µM | actives 0.51% (n = 310,000);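 active = activation above the mean of controls blocked by dofetilide plus 5 SD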;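 also: thallium influx through hERG after potassium depolarization seen as dye fluorescence rise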
Target sequence (Q12809 whole entry, looked up): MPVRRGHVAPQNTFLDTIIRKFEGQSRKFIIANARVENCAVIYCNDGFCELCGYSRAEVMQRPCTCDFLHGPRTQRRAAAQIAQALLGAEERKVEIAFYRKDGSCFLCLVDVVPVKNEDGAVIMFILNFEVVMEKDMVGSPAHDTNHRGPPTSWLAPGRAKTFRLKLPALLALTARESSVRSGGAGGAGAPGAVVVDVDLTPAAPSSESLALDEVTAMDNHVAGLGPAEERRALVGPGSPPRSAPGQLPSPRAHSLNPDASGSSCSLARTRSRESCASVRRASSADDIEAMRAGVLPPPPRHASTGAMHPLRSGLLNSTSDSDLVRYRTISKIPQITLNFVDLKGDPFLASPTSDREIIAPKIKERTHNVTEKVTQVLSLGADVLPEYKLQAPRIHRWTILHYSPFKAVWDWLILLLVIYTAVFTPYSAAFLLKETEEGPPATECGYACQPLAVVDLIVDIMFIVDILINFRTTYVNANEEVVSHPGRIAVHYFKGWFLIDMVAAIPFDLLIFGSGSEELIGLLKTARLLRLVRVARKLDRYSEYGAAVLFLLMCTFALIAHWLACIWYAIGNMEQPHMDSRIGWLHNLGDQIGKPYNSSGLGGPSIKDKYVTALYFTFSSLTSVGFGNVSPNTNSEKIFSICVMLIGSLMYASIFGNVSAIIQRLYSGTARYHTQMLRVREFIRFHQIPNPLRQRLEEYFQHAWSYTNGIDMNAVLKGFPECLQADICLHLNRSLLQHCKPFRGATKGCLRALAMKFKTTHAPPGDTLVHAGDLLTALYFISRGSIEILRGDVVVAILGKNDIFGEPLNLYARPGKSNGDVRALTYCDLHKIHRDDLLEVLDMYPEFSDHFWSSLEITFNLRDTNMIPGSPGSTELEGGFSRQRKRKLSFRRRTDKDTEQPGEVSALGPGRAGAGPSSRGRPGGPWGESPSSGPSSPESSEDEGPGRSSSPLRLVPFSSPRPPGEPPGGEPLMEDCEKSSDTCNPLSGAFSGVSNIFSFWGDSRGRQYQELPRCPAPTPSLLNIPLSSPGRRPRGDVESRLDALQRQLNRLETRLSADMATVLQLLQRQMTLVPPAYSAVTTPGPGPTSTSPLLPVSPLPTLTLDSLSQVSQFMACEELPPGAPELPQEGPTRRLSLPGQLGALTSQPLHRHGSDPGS
KCNK3 block: human KCNK3 channel inhibition, primary screen; AID 602410; actives 0.84% (n = 340,000); B-score at 10 µM; CHO-KCNK3 thallium flux, FluxOR fluorescence; active compounds read low;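 active = B-score under library mean minus 4 SD, starting fluorescence ratio at most library mean plus 5 SD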;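 also: more negative B-score means stronger inhibition of thallium flux through KCNK3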
KCNK9 block: inhibitors of human KCNK9 two-pore domain potassium channel. HEK293 KCNK9, FluxOR thallium flux fluorescence; active compounds read low. B-score at 10 µM. actives 1.2% (n = 310,000);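 active = ratio B-score over 3 SD below the library mean, with starting fluorescence within 5 SD of its mean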;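 also: negative B-score means less thallium flux so channel inhibition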
Kir21 block: blocks the mouse Kir2.1 inward-rectifier potassium channel | AID 1672 | HEK293-Kir2.1, FluxOR thallium flux fluorescence; active compounds read low | actives 0.85% (n = 310,000) | B-score at 10 µM | P35561;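 active = fluorescence ratio B-score at or below minus 3 SD of library scores, with starting-brightness B-score within 2 SD, cut at about -4.2 in these data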;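 also: channel flux triggered by added potassium and thallium sulfate stimulus; B-score of peak minus minimum fluorescence over baseline after thallium stimulus; more negative B-score means stronger Kir2.1 block with less thallium influx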
KCNQ1 inh: human KCNQ1 channel inhibition | P51787 | CHO-K1 KCNQ1, FluxOR thallium flux fluorescence; active compounds read high | B-score at 10 µM | actives 1.3% (n = 310,000) | AID 2642;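 active = compounds whose thallium flux B-score, printed positive for inhibition, exceeds three library SD while starting fluorescence stays within three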;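 also: channel opened by potassium depolarization with thallium stimulus after 20 min compound exposure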
KCNK9 block conf: confirmation of human KCNK9 potassium channel inhibitors; actives 43% (n = 4,900); shares compounds with KCNK9 block; HEK293 KCNK9 cells, FluxOR thallium flux fluorescence; inhibition, % at 10 µM;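 active = thallium signal inhibited by more than 5 SD of the compound-free buffer control wells, on both duplicate plates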;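 also: 0% = assay buffer control wells without compound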
Kir21 sel: mouse Kir2.1 off-target activity of KCNK9 modulators. shares compounds with KCNK9 block. Kir2.1 cells, FluxOR thallium flux fluorescence. inhibition, % at 10 µM. actives 4% (n = 4,900). AID 492993;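 active = thallium signal drop more than 5 SD beyond the mean of the no-compound control wells, seen in both duplicate plates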;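 also: signal is fluorescence rise after thallium addition divided by baseline fluorescence; plate controls were assay buffer only for no effect and full block by chlorpromazine control for full effect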
KCNK9 uninduced: second counter-screen for KCNK9 modulators: effect in non-induced cells; inhibition, % at 10 µM; actives 40% (n = 4,900); shares compounds with KCNK9 block; AID 492997; non-induced KCNK9-HEK293, FluxOR thallium flux;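 active = thallium signal drop beyond 5 SD of the untreated control mean, on both duplicate plates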;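 also: plate controls were buffer only IC0 wells for no effect and SID17386958 at its maximal inhibitory level for full effect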
An asterisk follows results filed as active; i = inactive; x = not tested or not shown. A selection: hits, their analogues and other compounds. The true share with any hit is near 3.7%.

SMILES | KCNQ1 act | hERG protect | KCNK3 block | KCNK9 block | Kir21 block | KCNQ1 inh | KCNK9 block conf | Kir21 sel | KCNK9 uninduced
Cc1ccc2nc(-c3ccccc3)c(CN3CCN(c4ccccc4F)CC3)n2c1 | i | -4 | i | i | 0.73 | i | i | i | i
COc1ccc(S(=O)(=O)NCC(c2cccs2)N2CCc3ccccc3C2)cc1 (centres undefined) | i | -11 | i | i | -1.4 | i | x | x | x
CN1C(=O)C(C)(C)c2cc(S(=O)(=O)N3CCC(C(=O)Nc4ccc(Cl)cc4)CC3)ccc21 | i | -9 | i | i | 1.3 | i | x | x | x
CC1CCCCN1C(=O)CSc1nc2cc3c(cc2c(=O)n1Cc1ccc2c(c1)OCO2)OCO3 (centres undefined) | i | -18 | i | i | -0.42 | i | i | i | 24%*
CCOC(=O)C(C#N)(Cc1cc(OC)cc(OC)c1)Cc1cc(OC)cc(OC)c1 | i | -6 | i | -14* | 1.9 | i | 56%* | i | 46%*
O=S(=O)(Nc1cccc2c1CCCC2)c1ccc(Cl)cc1 | i | -14 | i | i | -3.6 | i | x | x | x
O=C(Nc1cccc(C(F)(F)F)c1)c1csc(-c2ccncc2)n1 | i | -10 | i | i | 1.4 | i | x | x | x
O=C(CSc1nc2ccc(NC(=O)CSc3nnnn3-c3ccccc3)cc2s1)Nc1ccccc1 | i | 0 | i | i | 1.2 | i | x | x | x
COc1ccc2nc(SCC(=O)Nc3ccc4c(c3)CCC4)[nH]c2c1 | i | -12 | i | i | -1.1 | i | i | i | i
Cc1ccc(C)c(N2CCN(C(=O)c3ccc(CS(=O)Cc4cccc(Cl)c4)o3)CC2)c1 (centres undefined) | i | -14 | i | i | 0.11 | i | i | i | i
CCCCOC(=O)Cn1c(-c2ccccc2)nc2ccccc2c1=O | i | -7 | i | -11* | 1.2 | i | 56%* | i | 52%*
CC1CN(S(=O)(=O)c2cccc(C(=O)N(CCc3ccccc3)Cc3ccccc3)c2)CC(C)O1 (centres undefined) | i | -8 | i | i | 0.79 | i | i | i | i
Cn1cc(CN2CCCC(CNC(=O)c3ccc4c(c3)OCO4)C2)c2ccccc21 (centres undefined) | i | -7 | i | i | -0.04 | i | x | x | x
CS(=O)(=O)Nc1ccc(C(=O)N2CC(=O)Nc3ccccc32)cc1 | i | -7 | i | i | -0.83 | i | x | x | x
CC1=CC(C)C2(COC(=O)Nc3ccccc3)COC(C)C1C2C (centres undefined) | i | -13 | i | i | -1.7 | i | i | i | i
O=C(N/N=C/c1ccc(OC2CSC2)cc1)c1ccccc1 | i | -6 | i | i | -0.16 | i | x | x | x
CCN(C[C@H]1N[C@@](CC)(C(=O)OC)[C@H]2C(=O)N(Cc3ccccc3)C(=O)[C@@H]12)C(=O)COc1ccccc1 | x | x | i | x | x | x | x | x | x
COCc1ccccc1C1=CC(=O)C[C@H](c2ccc(OC)cc2)C1 | x | x | i | x | x | x | x | x | x
CCCCc1nc(Cl)c(C#N)c2c1CSC(C)(C)C2 | i | -11 | i | i | 0.47 | i | x | x | x
O=C(Nc1ncc(S(=O)(=O)c2ccc([N+](=O)[O-])cc2)s1)c1ccccc1F | i | -4 | i | i | -0.42 | i | x | x | x
CCSc1nnc(-c2ccc(Cl)cc2)c2ccccc12 | i | -15 | i | i | 0.41 | i | x | x | x
CC(=O)c1ccc(OCCOc2ccc(C#N)cc2)cc1 | i | -10 | i | i | 0.23 | i | x | x | x
COC(=O)c1ccccc1NC(=O)CCC(=O)N1CC(C)Oc2ccc(C)cc21 (centres undefined) | i | -14 | i | i | -0.18 | i | i | i | i
Cc1nn(C(C)C(=O)Nc2sc3c(c2C#N)CCCC3)c(C)c1[N+](=O)[O-] (centres undefined) | i | 0 | i | i | 0.42 | i | x | x | x
CC(=O)NCC1CCN(C(=O)C2CCC(=O)N(CCc3cccc(F)c3)C2)CC1 (centres undefined) | i | -10 | i | i | -0.04 | i | x | x | x
SMILES | KCNQ1 act | hERG protect | KCNK3 block | KCNK9 block | Kir21 block | KCNQ1 inh | KCNK9 block conf | Kir21 sel | KCNK9 uninduced
O=C(N/N=C/c1c[nH]c2ccc(Br)cc12)c1ccn(Cc2ccc(Cl)cc2)n1 | i | -4 | i | -15* | 2.8 | i | 49%* | i | i
COc1ccc(C2CC(c3cccs3)=Nc3ccccc3S2)cc1 (centres undefined) | i | -2 | i | -12* | 0.17 | i | 52%* | i | 36%*
CCCCCC1=C(C(=O)OC)C(C(=O)OCC)N(S(=O)(=O)C(F)(F)F)c2ccccc21 (centres undefined) | x | x | i | x | x | x | x | x | x
COCCn1c(C)cc(C(=O)CSc2nc(C)cc(C)c2C#N)c1C | i | -4 | i | i | 0.51 | i | x | x | x
CSc1ccc(CN(C)C(=O)CCNS(=O)(=O)c2ccc(C)c(C)c2)cc1 | i | -17 | i | i | -2.9 | i | i | i | i
O=C1CCC(/C=C/c2ccccc2)=NN1Cc1ccc(Cl)c(Cl)c1 | i | -5 | i | i | 0.47 | i | i | i | i
CN(CCOc1ccccc1)C(=O)c1ccc(Cl)c(S(=O)(=O)N2CCCCC2)c1 | x | x | i | x | x | x | x | x | x
O=C(c1ccc2c3c(cccc13)CC2)C1CCCN(Cc2cccnc2)C1 (centres undefined) | i | -13 | i | i | 0.02 | i | i | i | i
Cc1cccc(C)c1-n1nnnc1SCSc1nnnn1-c1c(C)cccc1C | i | -8 | i | -13* | 1.6 | i | i | i | 35%*
Oc1cccc(NC(=S)Nc2cccnc2)c1 | i | -4 | i | i | -0.04 | i | x | x | x
CC(=O)N1CCCC(C(=O)c2ccc3c4c(cccc24)CC3)C1 (centres undefined) | i | -10 | i | i | 0.98 | i | i | i | i
COc1ccc(OC)c(/C=C2\SC(=S)N(NS(=O)(=O)c3ccc(C)cc3)C2=O)c1 | i | -4 | i | i | -0.23 | i | i | i | i
O=C(CSc1ccc(Cl)cc1)NC1CCCc2ccccc21 (centres undefined) | i | -5 | i | i | 0.57 | i | x | x | x
O=[N+]([O-])c1c(C(Cl)Cl)nn(-c2ccc(Cl)cc2)c1N1CCCCC1 | i | -6 | i | i | 0.36 | i | i | i | i
CSc1nc(C(=O)N2CCCC(Nc3ccc(C)c(C)c3)C2)cs1 (centres undefined) | i | -7 | i | i | -2.8 | i | i | i | i
CC/C(C)=N/NS(=O)(=O)c1ccc(C)c([N+](=O)[O-])c1 | i | -7 | i | i | 1.1 | i | x | x | x
O=S(=O)(c1ccc(Br)s1)N1CCN(Cc2ccc3c(c2)OCO3)CC1 | i | -3 | i | i | 0.68 | i | i | i | i
